Measurements collected from several papers.
Each line is one published result; the experiments were not run side by side.
Effect on: enzyme activity
Action: inhibitor
ABL1 H396P: Tyrosine-protein kinase ABL1 (ABL1, Homo sapiens, UniProt P00519, H396P)
ABL1: Tyrosine-protein kinase ABL1 (ABL1, Homo sapiens, UniProt P00519)

| SMILES | target | method | tested at | inhibition [%] |
| --- | --- | --- | --- | --- |
| CNc1cccc2cc(C(=O)Nc3ccc(C(=O)O)cc3)c(=O)[nH]c12 | ABL1 H396P | – | 10 µM | 1.9 |
| CNC(=O)c1cc2c(Oc3ccc(NC(=O)C4(C(=O)Nc5ccc(F)cc5)CC4)cc3)ccnc2cc1OC | Tyrosine-protein kinase ABL1 (ABL1, Homo sapiens, UniProt P00519, T315I) | radiometric | 1 µM | 75 |
| O=C(CSc1nc2nccnc2c(=O)n1CCc1ccccc1)Nc1nccs1 | ABL1 | – | 10 µM | 4 |
| CNCc1ccc(-c2cc(-c3nc(-c4ccc(S(=O)(=O)C(C)C)cc4)cnc3N)on2)cc1 | ABL1 | – | 0.4 µM | 11 |
| CS(=O)(=O)Nc1cccc(-c2csc(NC(=O)CSc3nc4nccnc4c(=O)n3CCc3ccccc3)n2)c1 | Tyrosine-protein kinase ABL1 (ABL1, Homo sapiens, UniProt P00519, E255K) | – | 10 µM | -2 |
| CCOc1cc(-c2nncn2C)ccc1Nc1ncc2cc(C)nc(NCC(C)(C)C)c2n1 | ABL1 | FRET | 1 µM | < 15 |
| CC/C(=N\NC(=O)NCc1cccc(O)c1)c1ccc(O)c(C)c1O | ABL1 | – | 0.1 µM | -0.9 |
| COc1cc2ncnc(Nc3ccc(Oc4ccccc4)cc3C)c2cc1OC | Tyrosine-protein kinase ABL1 (ABL1, Homo sapiens, UniProt P00519, Y253F) | – | 1 µM | 12 |
| CN(C)C1CCN(CC#Cc2nn(C3CCCC3)c3nc(NCc4ccccc4)ncc23)C1 (stereo not drawn) | ABL1 | FRET | 0.1 µM | 1 |
| COc1cc2ncnc(Nc3ccc(Oc4ccccc4)c(C)c3C)c2cc1OC | ABL1 | – | 1 µM | -4 |
| C=CC(=O)Nc1cc(Nc2nccc(Nc3cc(Cl)c(F)cc3C(C)(C)O)n2)c(OC)cc1N1CC[C@@H](N(C)C)C1 | ABL1 | – | 1 µM | 6 |
| COc1cc(-c2cc(-c3ccc(N4CCNCC4)cc3)cnc2N)cc(OC)c1OC | ABL1 H396P | – | 0.1 µM | 87 |
